According to ChEMBL document CHEMBL3351343, “Synthesis and biological evaluation of novel sigma-1 receptor antagonists based on pyrimidine scaffold as agents for treating neuropathic pain” (J Med Chem, 2014):

What was measured:
Mus musculus = assay: Antinociceptive activity in ip dosed Kun Ming mouse pain model assessed as reduction in licking and biting time during phase-1 administered 15 mins prior to formalin challenge relative to vehicle-treated control; assay type: functional
How it was run: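 Kun Ming mice (20 ± 2.0 g), 10–12 per group, given vehicle (30% PEG 400) or drug ip at 10 mL/kg 15 min before intraplantar formalin. Time spent licking or biting the injected paw scored at 0–5 min (phase I) and 15–45 min (phase II). Effect (%) = (LTV − LTD)/LTV × 100.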

Rattus norvegicus [1] = assay: Antineuropathic pain activity in po dosed Sprague-Dawley rat chronic constriction injury model assessed as inhibition of thermal hypersensitivity measured on day 18 by repeated dose treatment assay relative to sham-treated control; assay type: functional
How it was run: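 Sprague-Dawley rats, sciatic nerve chronic constriction injury (four loose 4-0 silk ligatures, chloral hydrate anaesthesia); sham has nerve exposed without ligation. Model confirmed on day 14. Oral dosing in 0.5% methylcellulose, 10 mL/kg, twice daily on days 15–18. Read after first dose (day 15) and last dose (day 18). Von Frey withdrawal threshold and radiant-heat plantar withdrawal latency (30 s cutoff), each paw sampled four times and averaged; 10 rats/group.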

Rattus norvegicus [2] = assay: Cmax in Sprague-Dawley rat at 16 mg/kg, iv by HPLC/MS/MS analysis; assay type: ADME, organism-based; design: dose 16 mg/kg, route intravenous; settings: in vivo
How it was run: (§1)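 Sprague-Dawley rats (250 ± 5.0 g), n = 8/group, dosed iv via lateral tail vein at 16 mg/kg in 100% saline or by oral gavage at 320 mg/kg as suspension in 0.5% methylcellulose. Serial tail-vein blood into heparinized tubes at 30 min, 1, 2, 3, 4, 5, 6, 7 and 24 h. Plasma treated by acetonitrile protein precipitation, then HPLC/MS on C18 column, 40 °C.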

[3] = AUC (0 to infinity) in Sprague-Dawley rat at 320 mg/kg, po by HPLC/MS/MS analysis; assay type: ADME, organism-based; design: dose 320 mg/kg, route oral, time infinity; settings: plasma; how it was run: as §1
[4] = target: Histamine H1 receptor (Cavia porcellus) (UniProt P31389); assay: Displacement of [3H]-mepyramine from guinea pig cerebellum histamine H1 receptor at 1 uM after 60 mins by liquid scintillation counting analysis
[5] = target: Histamine H3 receptor (Rattus norvegicus) (UniProt Q9QYN8); assay: Displacement of [3H]-N-alpha-methylhistamine from rat cerebral cortex histamine H3 receptor at 1 uM after 30 mins by liquid scintillation counting analysis; assay type: tissue-based
[6] = target: Adrenergic receptor alpha-2 (Rattus norvegicus) (UniProt P22086+P19328+P22909); assay: Displacement of [3H]-rauwolscine from rat cerebral cortex adrenergic alpha-2 receptor at 1 uM after 60 mins by liquid scintillation counting analysis; assay type: tissue-based
[7] = target: Glutamate NMDA receptor (Rattus norvegicus) (UniProt P35439+Q00959+Q00960+Q00961+Q62645+Q8VHN2+Q9R1M7); assay: Displacement of [3H]-glycine from rat hippocampal membrane NMDA receptor at 1 uM after 30 mins by liquid scintillation counting analysis
[8] = target: Cannabinoid receptor 1 (Homo sapiens) (UniProt P21554); assay: Displacement of [3H]-CP-55940 from human CB1 receptor expressed in CHO cells at 1 uM after 90 mins by liquid scintillation counting analysis; assay type: cell-based
[9] = Half life in Sprague-Dawley rat at 16 mg/kg, iv by HPLC/MS/MS analysis; settings: in vivo
[10] = AUC (0 to 24 hrs) in Sprague-Dawley rat at 16 mg/kg, iv by HPLC/MS/MS analysis; settings: plasma
[11] = AUC (0 to infinity) in Sprague-Dawley rat at 16 mg/kg, iv by HPLC/MS/MS analysis; settings: plasma

Sequence of Cannabinoid receptor 1 (Homo sapiens) (P21554 whole entry): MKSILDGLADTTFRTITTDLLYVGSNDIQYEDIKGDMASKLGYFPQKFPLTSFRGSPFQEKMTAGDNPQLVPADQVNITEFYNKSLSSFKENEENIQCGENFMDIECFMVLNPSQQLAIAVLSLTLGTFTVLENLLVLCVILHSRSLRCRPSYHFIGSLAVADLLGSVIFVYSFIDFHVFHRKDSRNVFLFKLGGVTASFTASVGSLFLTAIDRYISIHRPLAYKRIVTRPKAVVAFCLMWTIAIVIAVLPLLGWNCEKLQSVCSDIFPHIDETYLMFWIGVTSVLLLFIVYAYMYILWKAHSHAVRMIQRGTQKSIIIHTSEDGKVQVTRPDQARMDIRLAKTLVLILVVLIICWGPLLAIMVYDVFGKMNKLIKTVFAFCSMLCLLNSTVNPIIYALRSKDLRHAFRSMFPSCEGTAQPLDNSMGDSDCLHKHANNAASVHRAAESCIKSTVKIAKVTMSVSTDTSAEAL
Sequence of Histamine H3 receptor (Rattus norvegicus) (Q9QYN8 whole entry): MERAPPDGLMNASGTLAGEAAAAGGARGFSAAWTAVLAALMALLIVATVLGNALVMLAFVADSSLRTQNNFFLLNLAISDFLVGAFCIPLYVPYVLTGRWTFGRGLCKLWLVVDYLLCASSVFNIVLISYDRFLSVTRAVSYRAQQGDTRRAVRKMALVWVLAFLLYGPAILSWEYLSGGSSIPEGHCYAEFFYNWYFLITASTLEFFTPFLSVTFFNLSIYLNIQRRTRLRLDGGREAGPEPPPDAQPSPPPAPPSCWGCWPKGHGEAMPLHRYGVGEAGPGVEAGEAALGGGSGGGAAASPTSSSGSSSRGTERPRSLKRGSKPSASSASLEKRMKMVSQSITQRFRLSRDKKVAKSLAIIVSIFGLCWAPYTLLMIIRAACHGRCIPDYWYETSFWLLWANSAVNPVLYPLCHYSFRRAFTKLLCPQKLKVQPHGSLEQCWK
Sequence of Histamine H1 receptor (Cavia porcellus) (P31389 whole entry): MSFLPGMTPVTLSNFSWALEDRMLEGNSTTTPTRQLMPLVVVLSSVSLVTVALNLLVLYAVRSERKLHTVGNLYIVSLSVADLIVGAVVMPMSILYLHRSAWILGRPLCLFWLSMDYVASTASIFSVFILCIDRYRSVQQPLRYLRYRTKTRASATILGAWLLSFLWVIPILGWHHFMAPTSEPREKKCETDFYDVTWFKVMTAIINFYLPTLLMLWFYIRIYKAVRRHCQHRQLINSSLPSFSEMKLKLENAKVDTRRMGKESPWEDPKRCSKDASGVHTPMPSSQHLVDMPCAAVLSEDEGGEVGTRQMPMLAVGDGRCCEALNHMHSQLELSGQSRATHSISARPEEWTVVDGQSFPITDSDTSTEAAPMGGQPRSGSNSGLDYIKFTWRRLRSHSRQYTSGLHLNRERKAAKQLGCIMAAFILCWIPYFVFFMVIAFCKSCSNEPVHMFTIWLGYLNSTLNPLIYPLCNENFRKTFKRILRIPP

For Cc1nc(-c2ccc(Cl)cc2)nc(OCCCN2CCCCC2)c1Cl, the Activity (Mus musculus) was “Dose-dependent effect”, the ED50 (Mus musculus) was 48.4 mg/kg and the inhibition (Rattus norvegicus [1]) was “Dose-dependent effect”. For the same compound, the ED50 (Rattus norvegicus [1]; 432 h) was 50.2 mg/kg, the Cmax (Rattus norvegicus [2]) was 7260 ng/mL and the AUC(0-inf) [3] was 55400 ng·h/mL. The inhibition [4] was < 50%, the inhibition [5] was < 50% and the inhibition [6] was < 50%. For the same compound, the inhibition [7] was < 50%, the inhibition [8] was < 50% and the half-life [9] was 10.6 h. The AUC(0-t) at 24 h [10] was 3300 ng·h/mL and the AUC(0-inf) [11] was 3690 ng·h/mL.
